Measured values: ChEMBL document CHEMBL1138925, “Design and synthesis of orally active pyrrolidin-2-one-based factor Xa inhibitors” (Bioorg Med Chem Lett, 2006)

Key:
[1] = Half life in Han Wistar rat at 1 mg/kg, iv and 2.5 mg/kg, po; format: ADME, organism-based; conditions: in vivo
How it was run: (§1)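 Male Han Wistar rats were given an intravenous bolus at a nominal 1 mg/kg, or oral gavage at a nominal 2.5 mg/kg.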

[2] = Plasma clearance in Han Wistar rat at 1 mg/kg, iv and 2.5 mg/kg, po; format: ADME, organism-based; how it was run: as §1
[3] = Volume of distribution in Han Wistar rat at 1 mg/kg, iv and 2.5 mg/kg, po; format: ADME, organism-based; conditions: in vivo, read-out: Vss; how it was run: as §1
[4] = Oral bioavailability in Beagle dog at 1 mg/kg, iv and 1 mg/kg, po; format: ADME, organism-based, Canis lupus familiaris; conditions: in vivo
[5] = Plasma clearance in Beagle dog at 1 mg/kg, iv and 1 mg/kg, po; format: ADME, organism-based, Canis lupus familiaris
[6] = Oral bioavailability in Han Wistar rat at 1 mg/kg, iv and 2.5 mg/kg, po; format: ADME, organism-based; conditions: in vivo; how it was run: as §1
[7] = Lipophilicity, log D by CHI assay at pH 7.4; format: physicochemical; conditions: buffer, read-out: Log D
[8] = Volume of distribution in Beagle dog at 1 mg/kg, iv and 1 mg/kg, po; format: ADME, organism-based, Canis lupus familiaris; conditions: in vivo, read-out: Vss
[9] = Half life in Beagle dog at 1 mg/kg, iv and 1 mg/kg, po; format: ADME, organism-based, Canis lupus familiaris; conditions: in vivo

Compound	half-life [1]	clearance [2]	Vd [3]	bioavailability [4]	clearance [5]	bioavailability [6]	chromatographic logD [7]	Vd [8]	half-life [9]
C[C@@H](C(=O)N1CCOCC1)N1CC[C@H](N(CC(=O)O)S(=O)(=O)c2ccc3cc(Cl)ccc3c2)C1=O	12 min	37 mL/min/kg	0.3 L/kg	–	–	–	–	–	–
C[C@@H](C(=O)N1CCOCC1)N1CC[C@H](N(CC(N)=O)S(=O)(=O)c2ccc3cc(Cl)ccc3c2)C1=O	18 min	24 mL/min/kg	0.5 L/kg	–	–	–	–	–	–
C[C@@H](C(=O)N1CCOCC1)N1CC[C@H](NS(=O)(=O)c2ccc3cc(Cl)ccc3c2)C1=O	54 min	13 mL/min/kg	0.6 L/kg	100%	2.7 mL/min/kg	85%	2.2	0.44 L/kg	126 min
CCC(=O)CN([C@H]1CCN([C@@H](C)C(=O)N2CCOCC2)C1=O)S(=O)(=O)c1ccc2cc(Cl)ccc2c1	30 min	37 mL/min/kg	1.1 L/kg	–	–	–	–	–	–
C[C@@H](C(=O)N1CC2CNCC(C2)C1)N1CC[C@H](NS(=O)(=O)c2ccc3cc(Cl)ccc3c2)C1=O	–	–	–	–	–	–	1.47	–	–
C[C@@H](C(=O)N1CCOCC1)N1CC[C@H](N(C)S(=O)(=O)c2ccc3cc(Cl)ccc3c2)C1=O	30 min	15 mL/min/kg	0.4 L/kg	–	–	–	–	–	–
C[C@@H](C(=O)N1CC2CCC1CC2)N1CC[C@H](NS(=O)(=O)c2ccc3cc(Cl)ccc3c2)C1=O	–	–	–	–	–	–	2.94	–	–
